# Calls of active or inactive are those of the source. The calls are words filed in the database; no cut-off is given here.
# Columns and labels:
# [1] = system: MCF7; experiment: Cytotoxicity against human MCF7 cells after 72 hrs by sulforhodamine B assay; type: functional, cell-based; details: for IC50: MCF7, 72 h
# Procedure, shortened: (§1)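 Antiproliferative test on MCF-7 human breast adenocarcinoma and A-549 human lung carcinoma cells. SN38 (7-ethyl-10-hydroxycamptothecin) served as positive control. IC50 is the concentration giving 50% inhibition of cell growth, calculated by a literature procedure.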
# [2] = system: A549; experiment: Cytotoxicity against human A549 cells after 72 hrs by sulforhodamine B assay; type: functional, cell-based; details: for IC50: A549, 72 h; procedure, shortened: as §1
SMILES,IC50 [1] [nM],IC50 [2] [nM],Activity [1],Activity [2]
C/C=C1/CN2CC[C@@H]1[C@@]1(C[C@H]3C[C@@H]4/C(=C\Cc5c3n1c1ccccc51)C(=O)N(C)C[C@@H]4CC)c1[nH]c3ccccc3c1C2,> 10000,7500,,
CC[C@@H]1CN(C)[C@@H]2Cc3c([nH]c4ccccc34)[C@H](c3ccc4c(c3)N=C3[C@@H]5C[C@H]6C[C@H](CC)[C@@H]5N(CC[C@@]34O)C6)C[C@H]1[C@H]2C(=O)OC,1300,> 10000,,
CC[C@@H]1CN(C)[C@@H]2Cc3c([nH]c4ccccc34)[C@H](c3ccc4c5c([nH]c4c3)[C@]3(C(=O)OC)C[C@H]4C[C@H](CC)[C@@H]3N(CC5)[C@H]4CC(C)=O)C[C@H]1[C@H]2C(=O)OC,1300,1200,,
CCc1c2c(nc3ccc(O)cc13)-c1cc3c(c(=O)n1C2)COC(=O)[C@]3(O)CC [7-ETHYL-10-HYDROXYCAMPTOTHECIN],< 0.1,200,,
CC[C@@H]1CN(C)[C@@H]2Cc3c([nH]c4ccccc34)[C@H](c3ccc4c5c([nH]c4c3)[C@]3(C(=O)OC)C[C@H]4C[C@H](CC)[C@@H]3N(CC5)C4)C[C@H]1[C@H]2C(=O)OC,5400,> 10000,,
C/C=C1/CN2CC[C@@H]1/C(=C\[C@@H]1C[C@@H]3/C(=C\C)CN(C)[C@H](Cc4c1[nH]c1ccccc41)[C@@H]3C(=O)OC)c1[nH]c3ccccc3c1C2,1300,4000,,
CC[C@H]1[C@@H]2CCN3CC[C@@]4(C(=C2C(=O)OC)Nc2ccccc24)[C@@H]13,,,inactive,inactive
C/C=C1/C[N+]2(C)[C@@H]3Cc4c([nH]c5ccccc45)[C@]2(c2ccc4c5c([nH]c4c2)[C@]2(C(=O)OC)C[C@H]4C[C@H](CC)[C@@H]2N(CC5)C4)C[C@H]1[C@H]3C(=O)OC,7300,1200,,
CC[C@H]1CN2CCc3cc(OC)c(OC)cc3[C@@H]2C[C@@H]1C[C@H]1NCCc2c1[nH]c1ccccc21,2,90,,
C=C1c2[nH]c3ccccc3c2CN2CC[C@H]1/C(=C\C)C2,,,inactive,inactive
C/C=C1/C[N+]2(C)[C@@H]3Cc4c([nH]c5ccccc45)[C@]2(c2ccc4c5c([nH]c4c2)[C@@H]2C[C@H]4C[C@H](CC)[C@@H]2N(CC5)C4)C[C@H]1[C@H]3C(=O)OC,1300,3200,,
CCC1C[C@@H]2C[C@@]3(C(=O)OC)C4=Nc5ccccc5[C@@]4(O)CCN([C@@H]13)[C@H]2CC(C)=O (stereo partly specified),,,inactive,inactive
C/C=C1/CN2CC[C@@H]1/C(=C\[C@@H]1C[C@@H]3[C@H](CC)CN(C)[C@H](Cc4c1[nH]c1ccccc41)[C@@H]3C(=O)OC)c1[nH]c3ccccc3c1C2,800,8100,,
